The results in this text go back to ChEMBL document CHEMBL1140369, “Synthesis and SAR of 2-carboxylic acid indoles as inhibitors of plasminogen activator inhibitor-1” (Bioorg Med Chem Lett, 2005).

For experiment [1], the target named is T1, Plasminogen activator inhibitor 1 (Homo sapiens, UniProt P05121). The experiment can be described thus: Percentage inhibitory activity against Plasminogen activator inhibitor-1 at 10 uM. In a few lines:
(§1)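 Recombinant human PAI-1 with compound, then tPA added; restored tPA cleavage of a chromogenic substrate read spectrophotometrically and reported as % inhibition at single concentration. Buffer pH 6.6: Na2HPO4 50 mM, NaCl 200 mM, EDTA 1 mM, no serum protein.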

The target of experiment [2] is T1, Plasminogen activator inhibitor 1. The experiment can be described thus: Percentage inhibitory activity against Plasminogen activator inhibitor-1 at 25 uM. Put shortly: as §1
Experiment [3] has the same target. The experiment can be described thus: Percentage inhibitory activity against Plasminogen activator inhibitor-1 at 100 uM. Put shortly:
as §1

Experiment [4] shares this target. The experiment can be described thus: Inhibitory concentration against Plasminogen activator inhibitor-1 by antibody assay.

The term Inhibition denotes the share of the control response that was lost under treatment. Low readings indicate a response near the control, high ones a response far below the control. As usually defined, the IC50 is the concentration at which inhibition is half-maximal. A higher IC50 goes with lower potency.

T1 sequence (P05121 whole entry): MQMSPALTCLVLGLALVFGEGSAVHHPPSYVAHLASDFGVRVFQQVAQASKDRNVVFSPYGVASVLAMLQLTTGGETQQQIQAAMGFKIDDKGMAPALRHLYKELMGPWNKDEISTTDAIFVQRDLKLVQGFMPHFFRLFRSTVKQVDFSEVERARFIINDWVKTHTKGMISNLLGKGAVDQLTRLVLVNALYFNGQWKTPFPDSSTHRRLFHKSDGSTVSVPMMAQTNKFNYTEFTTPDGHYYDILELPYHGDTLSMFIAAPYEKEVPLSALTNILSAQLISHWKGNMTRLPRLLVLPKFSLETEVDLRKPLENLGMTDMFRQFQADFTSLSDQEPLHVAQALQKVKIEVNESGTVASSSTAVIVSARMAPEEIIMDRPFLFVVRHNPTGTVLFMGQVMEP

As for `O=C(O)c1c(-c2ccccc2)c2cc(-n3cccc3)ccc2n1Cc1ccccc1`, the Inhibition was 12% in experiment [1] and 69% in experiment [2].

Take `O=C(Nc1ccc(Cl)c(Cl)c1)c1ccc(CNc2cc([N+](=O)[O-])ccc2C(=O)O)cc1`: the Inhibition worked out at 3% in experiment [1], 51% in experiment [2] and 74% in experiment [3]. Inhibition in experiment [4] was half-maximal at 17.8 µM (IC50).

For `O=C(O)c1c(-c2ccccc2)c2cc(Nc3ccc(-c4ccccc4)cc3)ccc2n1Cc1ccccc1`, the Inhibition in experiment [1] is 36%; in experiment [2] it was 71%.

As for `CC(C)(C)c1ccc(Nc2ccc3c(c2)c(-c2ccccc2)c(C(=O)O)n3Cc2ccc(-c3ccccc3)cc2)cc1`, the Inhibition in experiment [1] was determined as 52%; in experiment [2], 80%.

In the case of `Cn1c(C(=O)O)c(-c2ccccc2)c2cc(NS(=O)(=O)c3ccc(OC(F)(F)F)cc3)ccc21`, the Inhibition in experiment [1] amounted to 0%; in experiment [2], 19%.

`CC(C)(C)c1ccc(S(=O)(=O)Nc2ccc3c(c2)c(-c2ccccc2)c(C(=O)O)n3Cc2ccccc2)cc1`: the Inhibition amounted to 41% in experiment [1] and 82% in experiment [2].

Consider `Cn1c(C(=O)O)c(-c2ccccc2)c2cc(NS(=O)(=O)c3ccc(-c4ccccc4)cc3)ccc21`, for which the Inhibition is 11% in experiment [1] and 68% in experiment [2].

Regarding `O=C(O)c1c(-c2ccccc2)c2cc(NS(=O)(=O)c3cccc4cccnc34)ccc2n1Cc1ccccc1`, the Inhibition in experiment [1] came out at 8%; in experiment [2] it was 43%.

Take `O=C(O)c1c(-c2ccccc2)c2cc(NS(=O)(=O)c3ccc(-c4ccccc4)cc3)ccc2n1Cc1ccccc1`: the Inhibition was 44% in experiment [1] and 61% in experiment [2].

Molecule `O=C(O)c1cc2cc(NS(=O)(=O)c3ccccc3)ccc2n1Cc1ccccc1` came in with an Inhibition in experiment [3] of 32%.

With `Cc1ccc(C)n1-c1ccc2c(c1)c(-c1ccccc1)c(C(=O)O)n2Cc1ccccc1`, the Inhibition in experiment [1] was 23%; in experiment [2], 83%.

`O=C(Nc1ccc2c(c1)c(-c1ccccc1)c(C(=O)O)n2Cc1ccccc1)c1ccc(F)cc1F`: the Inhibition came to 24% in experiment [1] and 43% in experiment [2].

Regarding `Cc1cccc(Nc2ccc3c(c2)c(-c2ccccc2)c(C(=O)O)n3Cc2ccccc2)c1`, the Inhibition was determined as 24% in experiment [1] and 69% in experiment [2].

For the molecule `O=C(O)c1c(-c2ccccc2)c2cc(NS(=O)(=O)c3ccccc3)ccc2n1Cc1ccc(-c2ccccc2)cc1`, the Inhibition was found to be 79% in experiment [1] and 87% in experiment [2].

Regarding `Cn1c(C(=O)O)c(-c2ccccc2)c2cc(NS(=O)(=O)c3ccc(C(C)(C)C)cc3)ccc21`, the Inhibition was found to be 5% in experiment [1] and 46% in experiment [2].

Take `Cn1c(C(=O)O)c(-c2ccccc2)c2cc(NS(=O)(=O)c3cccc4cccnc34)ccc21`: the Inhibition in experiment [1] was found to be 0%; in experiment [2], 1%.

Turning to `O=C(Nc1ccc2c(c1)c(-c1ccccc1)c(C(=O)O)n2Cc1ccccc1)Nc1ccc(F)cc1F`, the results for the Inhibition in experiment [1] and in experiment [2] were 27% and 61%, respectively.

With `O=C(O)c1c(-c2ccccc2)c2cc(NS(=O)(=O)c3ccc(OC(F)(F)F)cc3)ccc2n1Cc1ccccc1`, the Inhibition came out at 33% in experiment [1] and 81% in experiment [2].

`CC(C)(C)c1ccc(Nc2ccc3c(c2)c(-c2ccccc2)c(C(=O)O)n3Cc2ccccc2)cc1`: the Inhibition in experiment [1] amounted to 45%; in experiment [2], 73%.

With `CCCCS(=O)(=O)Nc1ccc2c(c1)cc(C(=O)O)n2Cc1ccccc1`, the Inhibition in experiment [3] was determined as 14%.

In the case of `O=C(O)c1cc2cc(NS(=O)(=O)c3ccc(Cl)c(Cl)c3)ccc2n1Cc1ccccc1`, in experiment [3], the Inhibition worked out at 62%.

As to `O=C(O)C(=O)c1cn(Cc2ccccc2)c2ccc(-c3ccc(OC(F)(F)F)cc3)cc12`, the Inhibition in experiment [1] is 0%; in experiment [2], 47%; in experiment [3], 83%.

With `O=C(O)c1cc2cc(NS(=O)(=O)c3ccc(-c4ccccc4)cc3)ccc2n1Cc1ccccc1`, the Inhibition in experiment [2] was determined as 49%; in experiment [3], 64%. Moreover, the half-inhibitory concentration (IC50) in experiment [4] came out at 63.1 µM.
